Measured values published in ChEMBL document CHEMBL1156388, “Modulation of the multidrug-resistance phenotype by new tropane alkaloid aromatic esters from Erythroxylum pervillei” (J Nat Prod, 2001).
Converted amounts (≈) assume the structure as drawn. The source made the active and inactive calls. The calls are words filed in the database; no cut-off is given here.

Tests used:
[1] = Cytotoxicity against human multidrug-resistant SKVLB1 cells; format: functional, cell-based
SK-OV-3 = experiment: Cytotoxicity against human SKOV3 cells; format: functional, cell-based
[2] = Cytotoxicity against human multidrug-resistant SKVLB1 cells in presence of adriamycin; format: functional, cell-based
[3] = Cytotoxicity against human multidrug-resistant KBV1 cells in absence of vinblastin; format: functional; settings: KB-V1, read-out: ED50 (the source's name)
Col2 = experiment: Cytotoxicity against human Col2 cells; format: functional; settings: read-out: ED50 (the source's name)
LNCaP = experiment: Cytotoxicity against human LNCAP cells; format: functional; settings: read-out: ED50 (the source's name)
SW626 = experiment: Cytotoxicity against human SW626 cells; format: functional; settings: read-out: ED50 (the source's name)
[4] = Cytotoxicity against human multidrug-resistant KBV1 cells in presence of vinblastin; format: functional; settings: KB-V1, read-out: ED50 (the source's name)
Lu1 = experiment: Cytotoxicity against human Lu1 cells; format: functional; settings: read-out: ED50 (the source's name)
[5] = Cytotoxicity against human BC1 cells; format: functional; settings: read-out: ED50 (the source's name)
KB = experiment: Cytotoxicity against human KB cells; format: functional; settings: read-out: ED50 (the source's name)
LOX IMVI [6] = experiment: Increase in DINIB-induced cytotoxicity against human LOXIMVI at 0.8 to 12.5 ug/mL; format: functional, cell-based
Procedure, shortened: (§1)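 Modulator dose ranges were chosen to give full dose–response curves and were combined with DINIB, an MDR-substrate cytotoxic agent, at nontoxic modulator concentrations. 5-Fluorouracil, a non-MDR agent, served as the negative-control drug. MDR1 expression and function: HCT-15 and UO-31 high, CAKI-1 moderate, LOX IMVI none (no MDR phenotype). The read-out was enhancement of DINIB growth inhibition.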

[7] = biological target: T1, ATP-dependent translocase ABCB1 (Homo sapiens, UniProt P08183); experiment: Modulation of P-gp in human UO31 cells assessed as increase in DINIB-induced cytotoxicity at 1.5 to 25 ug/mL; format: cell-based; settings: uo-31
T1 sequence (P08183 whole entry): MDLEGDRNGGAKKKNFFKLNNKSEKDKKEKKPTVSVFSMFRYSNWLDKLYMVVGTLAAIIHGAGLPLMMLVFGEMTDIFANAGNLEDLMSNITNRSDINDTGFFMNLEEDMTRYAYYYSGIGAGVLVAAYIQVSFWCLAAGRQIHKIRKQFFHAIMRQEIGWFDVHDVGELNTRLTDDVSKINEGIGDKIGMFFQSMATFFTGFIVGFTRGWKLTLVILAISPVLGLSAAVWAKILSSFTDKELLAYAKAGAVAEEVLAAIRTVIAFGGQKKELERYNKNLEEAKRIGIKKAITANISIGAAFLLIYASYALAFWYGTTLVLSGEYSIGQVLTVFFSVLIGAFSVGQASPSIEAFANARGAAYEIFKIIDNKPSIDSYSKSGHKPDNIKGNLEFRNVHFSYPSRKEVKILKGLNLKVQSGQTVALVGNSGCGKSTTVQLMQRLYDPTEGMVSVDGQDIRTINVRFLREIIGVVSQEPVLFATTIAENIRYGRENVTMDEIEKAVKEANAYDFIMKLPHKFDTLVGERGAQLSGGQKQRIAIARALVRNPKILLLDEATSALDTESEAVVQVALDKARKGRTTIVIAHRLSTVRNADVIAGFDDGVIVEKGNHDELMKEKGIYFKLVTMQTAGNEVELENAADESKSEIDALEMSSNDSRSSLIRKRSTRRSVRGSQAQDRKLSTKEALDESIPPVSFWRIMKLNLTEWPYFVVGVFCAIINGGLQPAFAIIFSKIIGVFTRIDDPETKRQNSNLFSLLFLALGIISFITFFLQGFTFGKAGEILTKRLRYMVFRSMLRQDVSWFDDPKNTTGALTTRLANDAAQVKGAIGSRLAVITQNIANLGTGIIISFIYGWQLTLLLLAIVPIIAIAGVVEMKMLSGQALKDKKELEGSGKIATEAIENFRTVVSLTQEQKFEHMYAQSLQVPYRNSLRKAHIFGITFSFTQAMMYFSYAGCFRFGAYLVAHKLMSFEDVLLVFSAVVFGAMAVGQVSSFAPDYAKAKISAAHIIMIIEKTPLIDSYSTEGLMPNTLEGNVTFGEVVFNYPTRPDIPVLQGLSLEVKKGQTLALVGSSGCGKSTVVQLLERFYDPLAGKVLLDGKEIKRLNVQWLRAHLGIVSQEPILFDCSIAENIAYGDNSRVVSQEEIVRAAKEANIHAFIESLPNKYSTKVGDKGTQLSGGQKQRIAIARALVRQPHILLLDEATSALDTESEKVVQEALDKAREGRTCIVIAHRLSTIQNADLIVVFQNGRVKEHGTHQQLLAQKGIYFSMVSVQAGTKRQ
Procedure, shortened: (§2)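 NCI tumour-panel lines of differing MDR1 expression and function (HCT-15 and UO-31 high, CAKI-1 moderate, LOX IMVI none) were exposed to the MDR-substrate cytotoxin DINIB with or without modulator. 5-Fluorouracil, a non-MDR agent, served as the negative control; verapamil and cyclosporin A were reference modulators. Modulator concentrations spanned full dose–response curves. Maximum escalation of DINIB toxicity was taken at nontoxic modulator concentrations.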

LOX IMVI [8] = experiment: Increase in DINIB-induced cytotoxicity against human LOXIMVI at 1.5 to 25 ug/mL; format: functional, cell-based; procedure, shortened: as §2
[9] = biological target: T1, ATP-dependent translocase ABCB1; experiment: Modulation of P-gp in human CAKI1 cells assessed as increase in DINIB-induced cytotoxicity at 1.5 to 25 ug/mL; format: cell-based; settings: caki-1; procedure, shortened: as §2
[10] = biological target: T1, ATP-dependent translocase ABCB1; experiment: Modulation of P-gp in human HCT15 cells assessed as increase in DINIB-induced cytotoxicity at 1.5 to 25 ug/mL; format: cell-based; settings: hct-15; procedure, shortened: as §2
[11] = biological target: T1, ATP-dependent translocase ABCB1; experiment: Modulation of P-gp in human UO31 cells assessed as increase in DINIB-induced cytotoxicity at 0.2 to 12.5 ug/mL; format: cell-based; settings: uo-31; procedure, shortened: as §1
[12] = biological target: T1, ATP-dependent translocase ABCB1; experiment: Modulation of P-gp in human HCT15 cells assessed as increase in DINIB-induced cytotoxicity at 0.2 to 12.5 ug/mL; format: cell-based; settings: hct-15; procedure, shortened: as §1
[13] = biological target: T1, ATP-dependent translocase ABCB1; experiment: Modulation of P-gp in human CAKI1 cells assessed as increase in DINIB-induced cytotoxicity at 0.2 to 12.5 ug/mL; format: cell-based; settings: caki-1; procedure, shortened: as §1
LOX IMVI [14] = experiment: Increase in DINIB-induced cytotoxicity against human LOXIMVI at 0.2 to 12.5 ug/mL; format: functional, cell-based; procedure, shortened: as §1
LOX IMVI [15] = experiment: Increase in DINIB-induced cytotoxicity against human LOXIMVI at 3.1 to 50 ug/mL; format: functional, cell-based; procedure, shortened: as §1
[16] = biological target: T1, ATP-dependent translocase ABCB1; experiment: Modulation of P-gp in human UO31 cells assessed as increase in DINIB-induced cytotoxicity at 3.1 to 50 ug/mL; format: cell-based; settings: uo-31; procedure, shortened: as §1
[17] = biological target: T1, ATP-dependent translocase ABCB1; experiment: Modulation of P-gp in human HCT15 cells assessed as increase in DINIB-induced cytotoxicity at 3.1 to 50 ug/mL; format: cell-based; settings: hct-15; procedure, shortened: as §1
[18] = biological target: T1, ATP-dependent translocase ABCB1; experiment: Modulation of P-gp in human CAKI1 cells assessed as increase in DINIB-induced cytotoxicity at 3.1 to 50 ug/mL; format: cell-based; settings: caki-1; procedure, shortened: as §1
[19] = biological target: T1, ATP-dependent translocase ABCB1; experiment: Modulation of P-gp in human HCT15 cells assessed as increase in DINIB-induced cytotoxicity at 0.2 to 3.1 ug/mL; format: cell-based; settings: hct-15; procedure, shortened: as §1
[20] = biological target: T1, ATP-dependent translocase ABCB1; experiment: Modulation of P-gp in human UO31 cells assessed as increase in DINIB-induced cytotoxicity at 0.2 to 3.1 ug/mL; format: cell-based; settings: uo-31; procedure, shortened: as §1
[21] = biological target: T1, ATP-dependent translocase ABCB1; experiment: Modulation of P-gp in human CAKI1 cells assessed as increase in DINIB-induced cytotoxicity at 0.2 to 3.1 ug/mL; format: cell-based; settings: caki-1; procedure, shortened: as §1
LOX IMVI [22] = experiment: Increase in DINIB-induced cytotoxicity against human LOXIMVI at 0.2 to 3.1 ug/mL; format: functional, cell-based; procedure, shortened: as §1

## COc1cc2c(cc1OC)CN(CCc1ccc(NC(=O)c3cccc4c(=O)c5cccc(OC)c5[nH]c34)cc1)CC2
[1]
  IC50: 14 µM
SK-OV-3
  IC50: 8.1 µM
[2]
  IC50: 20 nM

## COc1cc(/C=C/C(=O)O[C@H]2C[C@@H]3C[C@H](OC(=O)Cc4cccc(O)c4)C[C@H]2N3C)cc(OC)c1OC [PERVILLEINE E]
[3]
  EC50: > 20 µg/mL
Col2
  EC50: 13.4 µg/mL (≈ 26.2 µM)
LNCaP
  EC50: > 20 µg/mL
SW626
  EC50: 8.4 µg/mL (≈ 16.4 µM)
[4]
  EC50: 1.9 µg/mL
Lu1
  EC50: > 20 µg/mL
[5]
  EC50: > 20 µg/mL
KB
  EC50: 14.7 µg/mL (≈ 28.7 µM)

## COc1ccc(CCN(C)CCCC(C#N)(c2ccc(OC)c(OC)c2)C(C)C)cc1OC (stereo unspecified)
LOX IMVI [6]
  Activity: Active

## COc1cc(C(=O)O[C@H]2C[C@H]3CC[C@@H](C2)N3C)cc(OC)c1OC
[3]
  EC50: > 20 µg/mL
Col2
  EC50: > 20 µg/mL
LNCaP
  EC50: > 20 µg/mL
SW626
  EC50: > 20 µg/mL
[4]
  EC50: > 20 µg/mL
Lu1
  EC50: > 20 µg/mL
[5]
  EC50: > 20 µg/mL
KB
  EC50: > 20 µg/mL

## COc1cc(/C=C/C(=O)O[C@H]2[C@@H](O)[C@@H]3C[C@H](OC(=O)c4cc(OC)c(OC)c(OC)c4)C[C@H]2[N+]3(C)[O-])cc(OC)c1OC (stereo partly specified)
[3]
  EC50: > 20 µg/mL
Col2
  EC50: > 20 µg/mL
LNCaP
  EC50: > 20 µg/mL
SW626
  EC50: > 20 µg/mL
[1]
  IC50: > 10 µM
[4]
  EC50: > 20 µg/mL
SK-OV-3
  IC50: > 10 µM
Lu1
  EC50: > 20 µg/mL
[5]
  EC50: > 20 µg/mL
[2]
  IC50: > 10000 nM
KB
  EC50: > 20 µg/mL

## COc1cc(/C=C/C(=O)O[C@H]2[C@@H](O)[C@@H]3C[C@H](OC(=O)c4cc(OC)c(OC)c(OC)c4)C[C@H]2N3C)cc(OC)c1OC [PERVILLEINE A]
[3]
  EC50: > 20 µg/mL
Col2
  EC50: > 20 µg/mL
LNCaP
  EC50: > 20 µg/mL
SW626
  EC50: > 20 µg/mL
[1]
  IC50: > 10 µM
[4]
  EC50: 0.3 µg/mL
SK-OV-3
  IC50: > 10 µM
Lu1
  EC50: > 20 µg/mL
[5]
  EC50: > 20 µg/mL
[2]
  IC50: 650 nM
KB
  EC50: > 20 µg/mL

## COc1cc(/C=C/C(=O)O[C@H]2C[C@@H]3C[C@H](OC(=O)Cc4ccccc4)C[C@H]2N3C)cc(OC)c1OC [PERVILLEINE F]
[7]
  Activity: Active
[3]
  EC50: > 20 µg/mL
LOX IMVI [8]
  Activity: inactive
[9]
  Activity: Active
Col2
  EC50: 4.9 µg/mL (≈ 9.89 µM)
LNCaP
  EC50: > 20 µg/mL
SW626
  EC50: > 20 µg/mL
[4]
  EC50: 0.2 µg/mL
Lu1
  EC50: > 20 µg/mL
[5]
  EC50: > 20 µg/mL
[10]
  Activity: Active
KB
  EC50: > 20 µg/mL

## COc1cc(/C=C/C(=O)O[C@H]2C[C@@H]3C[C@H](OC(=O)c4cc(OC)c(OC)c(OC)c4)C[C@H]2N3C)cc(OC)c1OC [PERVILLEINE B]
[11]
  Activity: Active
[12]
  Activity: Active
[3]
  EC50: 8.8 µg/mL (≈ 15.4 µM)
[13]
  Activity: Active
Col2
  EC50: 1.3 µg/mL (≈ 2.27 µM)
LOX IMVI [14]
  Activity: inactive
LNCaP
  EC50: 1 µg/mL (≈ 1.75 µM)
SW626
  EC50: 3.2 µg/mL (≈ 5.6 µM)
[1]
  IC50: > 10 µM
[4]
  EC50: 0.1 µg/mL
SK-OV-3
  IC50: 3.8 µM
Lu1
  EC50: 3.1 µg/mL (≈ 5.42 µM)
[5]
  EC50: 9.4 µg/mL (≈ 16.4 µM)
[2]
  IC50: 120 nM
KB
  EC50: > 20 µg/mL

## COc1cccc2c1C(=O)c1c(O)c3c(c(O)c1C2=O)C[C@@](O)(C(=O)CO)C[C@@H]3O[C@H]1C[C@H](N)[C@H](O)[C@H](C)O1 [DOXORUBICIN]
[1]
  IC50: 2.2 µM
SK-OV-3
  IC50: 0.008 µM

## COc1cc(/C=C/C(=O)O[C@@H]2C[C@@H]3[C@@H](OC(=O)/C=C/c4cc(OC)c(OC)c(OC)c4)[C@@H](O)[C@H](C2)N3C)cc(OC)c1OC [PERVILLEINE D]
[3]
  EC50: 9 µg/mL (≈ 14.7 µM)
LOX IMVI [15]
  Activity: inactive
Col2
  EC50: 4.9 µg/mL (≈ 7.98 µM)
[16]
  Activity: Active
[17]
  Activity: Active
LNCaP
  EC50: 14.1 µg/mL (≈ 23 µM)
SW626
  EC50: 6.5 µg/mL (≈ 10.6 µM)
[4]
  EC50: 0.2 µg/mL
Lu1
  EC50: 15.1 µg/mL (≈ 24.6 µM)
[5]
  EC50: 15 µg/mL (≈ 24.4 µM)
[18]
  Activity: Active
KB
  EC50: 11 µg/mL (≈ 17.9 µM)

## COc1cc(/C=C/C(=O)O[C@H]2C[C@H]3C[C@H](OC(=O)/C=C/c4cc(OC)c(OC)c(OC)c4)[C@@H](C2)N3C)cc(OC)c1OC [PERVILLEINE C]
[19]
  Activity: Active
[3]
  EC50: 9 µg/mL (≈ 15.1 µM)
[20]
  Activity: Active
Col2
  EC50: 4.1 µg/mL (≈ 6.86 µM)
[21]
  Activity: Active
LNCaP
  EC50: > 20 µg/mL
SW626
  EC50: 1.4 µg/mL (≈ 2.34 µM)
LOX IMVI [22]
  Activity: inactive
[1]
  IC50: > 10 µM
[4]
  EC50: 0.1 µg/mL
SK-OV-3
  IC50: 2.8 µM
Lu1
  EC50: 2.3 µg/mL (≈ 3.85 µM)
[5]
  EC50: 2.8 µg/mL (≈ 4.68 µM)
[2]
  IC50: 80 nM
KB
  EC50: 2.2 µg/mL (≈ 3.68 µM)

## CN1C2C[C@@H](OC(=O)Cc3ccccc3)CC1[C@H](O)[C@@H]2O
[3]
  EC50: > 20 µg/mL
Col2
  EC50: > 20 µg/mL
LNCaP
  EC50: > 20 µg/mL
SW626
  EC50: > 20 µg/mL
[4]
  EC50: > 20 µg/mL
Lu1
  EC50: > 20 µg/mL
[5]
  EC50: > 20 µg/mL
KB
  EC50: > 20 µg/mL
